Measurements: ChEMBL document CHEMBL1828569, “Cyclopentane-1,3-dione: a novel isostere for the carboxylic acid functional group. Application to the design of potent thromboxane (A2) receptor antagonists” (J Med Chem, 2011)

Key:
Thromboxane A2 receptor [1] = target: T1, Thromboxane A2 receptor (Mus musculus, UniProt P30987); experiment: Antagonist activity at mouse prostanoid TP receptor expressed in QBI-HEK 293A cells assessed as inhibition of […]-induced increase in inositol monophosphate after 1 hr by time-resolved fluorescence assay; format: functional, cell-based, HEK293
T1 sequence (P30987 whole entry): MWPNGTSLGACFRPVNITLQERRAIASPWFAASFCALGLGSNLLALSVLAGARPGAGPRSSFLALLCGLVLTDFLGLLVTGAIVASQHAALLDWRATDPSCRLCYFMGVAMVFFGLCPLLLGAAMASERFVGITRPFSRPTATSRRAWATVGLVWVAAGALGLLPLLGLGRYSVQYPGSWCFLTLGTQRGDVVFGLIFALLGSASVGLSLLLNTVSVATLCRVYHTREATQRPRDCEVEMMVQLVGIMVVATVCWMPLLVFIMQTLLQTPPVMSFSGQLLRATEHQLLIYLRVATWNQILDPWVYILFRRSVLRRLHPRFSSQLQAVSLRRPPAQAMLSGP
Outline: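 QBI-HEK 293A cells stably transfected with human or mouse TP receptor cDNA, seeded at 10 000 cells/well and grown 16 h at 37 °C. Cells were preincubated 15 min at 37 °C with antagonist at varying concentrations in Hepes-buffered saline containing 50 mM LiCl, pH 7.4. I-BOP was then added at 1.6 nM for 1 h. IP1 was measured by HTRF (Tb anti-IP1 cryptate/D2-IP1, 1 h at 25 °C) as the 665/620 nm ratio.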

Thromboxane A2 receptor [2] = target: T2, Thromboxane A2 receptor (Homo sapiens, UniProt P21731); experiment: Displacement of [3H]SQ-29548 from human prostanoid TP receptor expressed in QBI-HEK 293A cells after 2 hrs by scintillation proximity assay; format: cell-based, HEK293
T2 sequence (P21731 whole entry): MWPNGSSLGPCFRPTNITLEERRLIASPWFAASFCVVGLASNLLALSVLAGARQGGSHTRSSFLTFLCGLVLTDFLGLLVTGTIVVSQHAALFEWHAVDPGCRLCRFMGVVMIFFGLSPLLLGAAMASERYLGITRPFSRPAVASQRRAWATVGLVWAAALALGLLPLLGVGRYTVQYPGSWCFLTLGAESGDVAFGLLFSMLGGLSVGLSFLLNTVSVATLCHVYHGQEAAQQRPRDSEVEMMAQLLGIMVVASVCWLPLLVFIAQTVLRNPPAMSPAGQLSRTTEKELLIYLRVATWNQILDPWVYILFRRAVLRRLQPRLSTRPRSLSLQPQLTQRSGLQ

Thromboxane A2 receptor [3] = target: T1, Thromboxane A2 receptor; experiment: Displacement of [3H]SQ-29548 from mouse prostanoid TP receptor expressed in QBI-HEK 293A cells after 2 hrs by scintillation proximity assay; format: cell-based, HEK293
Outline: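 Membranes from QBI-HEK 293A cells stably expressing mouse TP receptor. Cells were harvested in PBS/1 mM EDTA, homogenized in 20 mM Hepes/1 mM EGTA/0.5 mM DTT with protease inhibitors, spun at 1000g and then 21 000 rpm, and the pellet resuspended in Hepes/EGTA/100 mM NaCl. Antagonist at 10 concentrations, 62.5 μg membrane, 100 μg PVT-WGA SPA beads and 20 nM [3H]SQ29,548 in 50 mM Tris, 4 mM CaCl2, 0.1% ascorbate, pH 7.5, 2 h at 25 °C.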

Thromboxane A2 receptor [4] = target: T2, Thromboxane A2 receptor
[5] = Dissociation constant, pKa of the compound by pH metric method; format: physicochemical
[6] = Octanol-phosphate buffer partition coefficient, log P of the compound by pH metric method; format: physicochemical
[7] = Lipophilicity, log D of the compound at pH 7.4 by pH metric method; format: physicochemical; conditions: buffer
[8] = Solubility of the compound in acetonitrile at 10 uM after 2 hrs by spectrophotometry; format: physicochemical

| Compound | Kd (Thromboxane A2 receptor [2]) | Kd (Thromboxane A2 receptor [3]) | IC50 (Thromboxane A2 receptor [4]) | pKa [5] | logP [6] | logD [7] | solubility [8] | further results |
| --- | --- | --- | --- | --- | --- | --- | --- | --- |
| O=C(O)CCc1ccc(Br)cc1 |  |  |  | 4.33 | 3 | 0.01 | soluble |  |
| O=S(=O)(NCCc1cccc(CCc2nnn[nH]2)c1)c1ccc(Cl)cc1 | 331 nM | 19 nM | 64 nM |  |  |  |  | IC50 (Thromboxane A2 receptor [1]): 8 nM |
| O=C1C=C(O)CC1Cc1ccc(Br)cc1 (centres undefined) |  |  |  | 3.96 | 3.02 | -0.42 | soluble |  |
| O=C1CCC(O)=C1Cc1ccc(Br)cc1 |  |  |  | 4.2 | 3.01 | -0.19 | soluble |  |
| CC1=C(OCC(C)C)CC(Cc2cccc(CCNS(=O)(=O)c3ccc(Cl)cc3)c2)C1=O (centres undefined) |  |  | > 10000 nM |  |  |  |  |  |
| CC1=C(O)CCC1=O |  |  |  | 4.47 |  |  |  |  |
| O=S(=O)(NCCc1cccc(CCCO)c1)c1ccc(Cl)cc1 | > 10000 nM | 10000 nM | 15100 nM |  |  |  |  | IC50 (Thromboxane A2 receptor [1]): 1630 nM |
| Brc1ccc(Cc2nn[nH]n2)cc1 |  |  |  | 4.62 | 2.21 | -0.42 | soluble |  |
| CC1=C(O)CC(Cc2ccc(Br)cc2)C1=O (centres undefined) |  |  |  | 4.24 | 3.28 | 0.11 | soluble |  |
| O=C1C=C(O)CC1 |  |  |  | 4.2 |  |  |  |  |
| O=C(O)CCc1cccc(CCNS(=O)(=O)c2ccc(Cl)cc2)c1 |  | 26 nM |  |  |  |  |  |  |

Now from value to molecule, other results behind:

| Kd (Thromboxane A2 receptor [2]) | Kd (Thromboxane A2 receptor [3]) | IC50 (Thromboxane A2 receptor [4]) | pKa [5] | logP [6] | logD [7] | solubility [8] | Compound | further results |
| --- | --- | --- | --- | --- | --- | --- | --- | --- |
| 359 nM | 17 nM | 377 nM |  |  |  |  | O=c1c(O)c(NCc2cccc(CCNS(=O)(=O)c3ccc(Cl)cc3)c2)c1=O | IC50 (Thromboxane A2 receptor [1]): 91 nM |
| 11400 nM | 1200 nM | > 10000 nM |  |  |  |  | O=C1CCC(O)=C1Cc1cccc(CCNS(=O)(=O)c2ccc(Cl)cc2)c1 |  |
|  |  | > 10000 nM |  |  |  |  | O=C1CCC(O)=C1CCc1cccc(CCNS(=O)(=O)c2ccc(Cl)cc2)c1 |  |
| 328 nM | 26 nM |  |  |  |  |  | CC1=C(O)C(Cc2cccc(CCNS(=O)(=O)c3ccc(Cl)cc3)c2)CC1=O (centres undefined) |  |
| 203 nM | 11 nM |  |  |  |  |  | O=C1C=C(O)C(Cc2cccc(CCNS(=O)(=O)c3ccc(Cl)cc3)c2)C1 (centres undefined) |  |
